For 30 molecules, IC50 results are on record in ChEMBL document CHEMBL1275289, “The synthesis, structure and activity evaluation of pyrogallol and catechol derivatives as Helicobacter pylori urease inhibitors” (Eur J Med Chem, 2010).

Assay [1] addresses T1, Urease subunit alpha/Urease subunit beta (Helicobacter pylori (strain ATCC 700392 / 26695) (Campylobacterpylori), UniProt P69996). In words: Inhibition of cell free Helicobacter pylori ATCC 43504 urease assessed as reduction in ammonia production by indophenol based Berthelot color reaction method. In short, it runs like this:
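H. pylori ATCC 43504 grown 24 h at 37 °C, microaerobic (5% O2, 10% CO2, 85% N2), in Brucella broth with 10% heat-inactivated horse serum. Cells (2.0 × 10⁸ CFU/mL) pelleted at 5000 g, 4 °C, washed twice in PBS pH 7.4, stored at −80 °C, then sonicated 60 s in water with protease inhibitors. Extract preincubated with compound 1.5 h at room temperature; ammonia measured by indophenol method.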

Assay [2] deals with T1, Urease subunit alpha/Urease subunit beta. In words: Inhibition of urease in intact Helicobacter pylori ATCC 43504 assessed as reduction in ammonia production by indophenol based Berthelot color reaction method. In short, it runs like this:
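H. pylori grown 24 h at 37 °C in Brucella broth with 10% heat-inactivated horse serum under microaerobic gas (5% O₂, 10% CO₂, 85% N₂). Cells harvested, washed twice in PBS pH 7.4, and resuspended to 4.0 × 10⁷ CFU/mL. Suspension pre-incubated with compound for 1.5 h at room temperature. Ammonia production measured by the indophenol (Berthelot) method.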

T1 sequence (P69996 whole entry): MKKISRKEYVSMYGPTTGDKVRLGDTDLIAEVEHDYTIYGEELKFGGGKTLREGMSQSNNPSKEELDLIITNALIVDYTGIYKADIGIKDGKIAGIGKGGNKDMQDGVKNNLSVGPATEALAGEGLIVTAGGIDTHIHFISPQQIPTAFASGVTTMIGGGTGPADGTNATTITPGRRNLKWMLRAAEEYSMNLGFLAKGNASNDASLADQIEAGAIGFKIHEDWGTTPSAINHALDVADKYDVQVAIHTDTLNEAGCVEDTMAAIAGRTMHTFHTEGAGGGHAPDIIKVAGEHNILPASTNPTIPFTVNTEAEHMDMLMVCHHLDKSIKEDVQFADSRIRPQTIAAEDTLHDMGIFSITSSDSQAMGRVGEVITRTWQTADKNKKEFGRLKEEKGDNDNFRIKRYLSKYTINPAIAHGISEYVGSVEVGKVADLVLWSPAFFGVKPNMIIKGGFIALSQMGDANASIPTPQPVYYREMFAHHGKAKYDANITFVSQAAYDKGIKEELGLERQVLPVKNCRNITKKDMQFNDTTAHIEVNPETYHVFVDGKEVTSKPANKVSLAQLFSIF
T1 sequence (P14916 whole entry, further chain): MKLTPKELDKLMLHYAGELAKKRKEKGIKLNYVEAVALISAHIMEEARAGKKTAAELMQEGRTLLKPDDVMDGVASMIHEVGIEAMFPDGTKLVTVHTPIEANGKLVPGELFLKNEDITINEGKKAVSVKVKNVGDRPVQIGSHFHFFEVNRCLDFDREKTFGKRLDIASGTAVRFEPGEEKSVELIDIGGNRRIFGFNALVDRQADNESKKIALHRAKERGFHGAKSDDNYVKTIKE

As a reminder, the IC50 is the concentration at which inhibition is half-maximal. Regarding `COc1ccc(CCc2ccc(Cl)cc2)cc1OC`, the half-inhibitory concentration (IC50) in assay [1] amounted to 254 µM.
Regarding `Oc1ccc(CCc2ccc(Br)cc2)c(O)c1O`, in assay [1], the IC50 came to 48 µM.
Regarding `Oc1ccc(CCc2cccc(Cl)c2)c(O)c1O`, the IC50 in assay [1] came out at 50 µM.
`Oc1ccc(CCc2cccc(Br)c2)c(O)c1O`: the IC50 in assay [1] worked out at 52 µM.
On to `Oc1ccc(CCc2ccc(Cl)cc2)cc1O`, for which the IC50 in assay [1] was 8.3 µM; in assay [2] it was 50.1 µM.
On the same counts, the results for `Oc1ccc(CCc2cccc(Cl)c2)cc1O` are 15.7 µM and 94.7 µM.
Take `CCc1ccc(O)c(O)c1O`: the IC50 in assay [1] was found to be 34 µM.
With `CCCCc1ccc(O)c(O)c1O`, the IC50 in assay [1] came out at 79 µM.
On to `CCCCCCc1ccc(O)c(O)c1O`, for which the IC50 in assay [1] worked out at 91 µM.
Still for that read-out and setting: next, `CCCCCCCCc1ccc(O)c(O)c1O`: 103 µM; `CCCCCCCCCCc1ccc(O)c(O)c1O`: 124 µM.
Consider `Oc1ccc(CCc2ccc(F)cc2)cc1O`, for which the 50% inhibitory concentration (IC50) in assay [1] is 6.2 µM; in assay [2], 32.4 µM.
Consider `Oc1ccc(CCc2ccc(O)c(O)c2)cc1`, for which the IC50 is 1.5 µM in assay [1] and 4.2 µM in assay [2].
Take `Oc1ccc(CCc2ccc(F)cc2)c(O)c1O`: the concentration for half-maximal inhibition (IC50) in assay [1] came to 43 µM.
On the same count and under the same terms, under `Oc1ccc(CCc2ccc(Cl)cc2)c(O)c1O` stands 47 µM.
With `Oc1ccc(CCc2cccc(Br)c2)cc1O`, the half-inhibitory concentration (IC50) in assay [1] amounted to 16.9 µM; in assay [2], 88.9 µM.
Regarding `COc1ccc(CCc2ccc(O)c(O)c2)cc1OC`, the IC50 in assay [1] was 22.7 µM.
As to `CCc1ccc(O)c(O)c1`, the IC50 in assay [1] worked out at 4.9 µM; in assay [2], 17.3 µM.
As for `CCCCc1ccc(O)c(O)c1`, the IC50 in assay [1] was found to be 7.9 µM; in assay [2], 38.1 µM.
Regarding `CCCCCCc1ccc(O)c(O)c1`, the half-maximal inhibitory concentration (IC50) came to 12.3 µM in assay [1] and 77.8 µM in assay [2].
Turning to `CCCCCCCCc1ccc(O)c(O)c1`, the concentration for half-maximal inhibition (IC50) in assay [1] came to 58 µM.
Turning to `COc1ccc(CCc2ccc(O)cc2)cc1OC`, the IC50 in assay [1] was 204 µM.
On to `COc1ccc(CCc2cccc(Cl)c2)cc1OC`, for which the half-inhibitory concentration (IC50) in assay [1] was determined as 235 µM.
Turning to `COc1ccc(CCc2ccc(O)c(O)c2O)cc1OC`, in assay [1], the concentration for half-maximal inhibition (IC50) turned out to be 71 µM.
Regarding `CCOc1ccc(CCc2ccc(O)c(O)c2O)cc1OCC`, in assay [1], the half-maximal inhibitory concentration (IC50) was 69 µM.
In the case of `CCCCCCCCCCCCc1ccc(O)c(O)c1O`, in assay [1], the half-inhibitory concentration (IC50) was found to be 168 µM.
The same measure, in the same setting: under `CCCCCCCCCCCCCCc1ccc(O)c(O)c1O` stands 250 µM; under `Oc1ccc(CCc2ccc(O)c(O)c2O)cc1`, 32 µM; under `COc1ccc(CCc2ccccc2O)cc1OC`, 227 µM.
With `CC(=O)NO` [ACETOHYDROXAMIC ACID], the half-maximal inhibitory concentration (IC50) came to 17.2 µM in assay [1] and 101 µM in assay [2].
